Legend:
Canis familiaris = test: Toxicity in Beagle dog assessed as increase in methemoglobin level at 6.4 mg/kg/day, po between 7 to 11 days; format: organism-based, Canis lupus familiaris; set-up: route oral; details: in vivo
Method in brief: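 Beagle dogs, 8-9 months old, given drug as bulk powder in gelatin capsules orally on days 1-4, at 0.0116 mmol/kg/day as base. Daily clinical observation. Methemoglobin measured by co-oximetry from jugular or cephalic blood, predose on days 1, 2 and 4, then through day 29.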

Leishmania donovani [1] = test: Antileishmanial activity against Leishmania donovani HU3 infected in mouse; format: functional
Method in brief: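 L. donovani HU3 amastigotes, 1 × 10^7 given IV to mice. From day 7 post-infection, dosed orally once daily for 5 days in 0.25% methylcellulose-10% ethanol; reference stibogluconate given SC. Mice killed at day 14 post-infection. Parasite burden counted on liver impression smears against untreated controls. ED50 from linear regression, with 95% confidence limits.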

Leishmania donovani [2] = test: Antileishmanial activity against Leishmania donovani HU3 infected in mouse assessed as inhibition of parasite burden at 45 mg/kg/day, sc for 5 days administered 7 days post-infection measured 14 days post-infection; format: functional, organism-based
Method in brief: (§1)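 Mice infected intravenously with 1 × 10^7 L. donovani (MHOM/ET/67/HU3) amastigotes. Starting 7 days post-infection, sodium stibogluconate was given subcutaneously once daily for 5 days, with doses expressed as SbV. Mice were killed 14 days post-infection. Parasite burdens were counted on liver impression smears and compared with an untreated control group. ED50 was obtained by linear regression.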

Leishmania donovani [3] = test: Antileishmanial activity against Leishmania donovani HU3 infected in mouse assessed as inhibition of parasite burden at 15 mg/kg/day, sc for 5 days administered 7 days post-infection measured 14 days post-infection; format: functional, organism-based; method in brief: as §1
Leishmania donovani [4] = test: Antileishmanial activity against Leishmania donovani HU3 infected in mouse assessed as inhibition of parasite burden at 5 mg/kg/day, sc for 5 days administered 7 days post-infection measured 14 days post-infection; format: functional, organism-based; method in brief: as §1
Leishmania donovani [5] = test: Antileishmanial activity against Leishmania donovani HU3 infected in mouse assessed as inhibition of parasite burden administered subcutaneously once daily for 5 days after 7 days post-infection measured 14 days post-infection; format: functional, organism-based; method in brief: as §1

COc1cc(C)c2c(Oc3cccc(C(F)(F)F)c3)c(OC)cc(NC(C)CCCN)c2n1 (stereo not drawn) [TAFENOQUINE]
Activity (Canis familiaris): Toxic

CCN(CC)CCCCCCNc1cc(OC)cc2c(C)ccnc12 [SITAMAQUINE]
ED90 (Leishmania donovani [1]): 4.14 mg/kg | ED50 (Leishmania donovani [1]; Leishmania donovani, HU3): 1.55 mg/kg

Sodium stibogluconate
inhibition (Leishmania donovani [2]): 99.3% | inhibition (Leishmania donovani [3]): 59.4% | inhibition (Leishmania donovani [4]): 13.8% | ED50 (Leishmania donovani [5]): 27.7 mg/kg | ED90 (Leishmania donovani [5]): > 45 mg/kg

— ChEMBL document CHEMBL1649109, “Antiparasitic activities and toxicities of individual enantiomers of the 8-aminoquinoline 8-[(4-amino-1-methylbutyl)amino]-6-methoxy-4-methyl-5-[3,4-dichlorophenoxy]quinoline succinate” (Antimicrob Agents Chemother, 2008)
